Bioassay records as filed in PubChem BioAssay.
A selection: hits, their analogues and other compounds. The true share with any hit is near 9%.
D1 allo mod: D1 dopamine receptor (human) allosteric modulation; hit rate 5.9% among 58,000; HEK293 D1, CRE-luciferase, dopamine EC30 potentiation; actives deviate in either direction; P21728; B-score at 10 µM;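 active = luminescence count or its row- and column-corrected plate score outside the 99.7% band of the plate's sample wells, on either side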
mHtt clearance: compounds clearing mutant huntingtin protein. HeLa Exon1htt(103Q)mCFP, aggregate imaging; zero = plate's median compound well. inhibition, % at 1.5 µM. hit rate 0.42% among 47,000. AID 853;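 active = inhibition of aggregate fluorescence above about 70%, also judged a hit by eye on the cell image, limit read from the data, passing the limit was not always enough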;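 also: cells exposed to compound for three days before fixation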
AP ELISA ortho: alternative pathway complement inhibition, orthogonal assay. Human serum alternative complement pathway, LPS-coated ELISA, C3 deposition; tested in compound mixtures. inhibition, % at 5 µM. hit rate 0.08% among 62,000;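 active = inhibition above 30% in each of the two pooled mixtures holding the compound, so the lower value exceeds 30%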
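Test system: human serum alternative complement pathway, C3 deposition on LPS-coated wells; also added: Plate-bound LPS; doses: 5 µM per compound in ten-compound mixtures; schedule: 1 h at 37 °C; detection: Anti-C3 ELISA, OD 450 nm; evaluation: percent inhibition of C3 deposition onto LPS; repeats: two pool placements per compound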
M1 antag: M1 muscarinic receptor (rat) antagonism; P08482; CHO-M1 cells, Fluo-4 calcium, ACh EC80 antagonist mode; stronger effect = lower value; B-score at 10 µM; hit rate 3.4% among 64,000; AID 628;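 active = calcium fluorescence response, raw or row-and-column corrected B-score, differing from the plate sample mean either way at a set confidence level, mostly lower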
Target sequence (P08482 whole entry, looked up): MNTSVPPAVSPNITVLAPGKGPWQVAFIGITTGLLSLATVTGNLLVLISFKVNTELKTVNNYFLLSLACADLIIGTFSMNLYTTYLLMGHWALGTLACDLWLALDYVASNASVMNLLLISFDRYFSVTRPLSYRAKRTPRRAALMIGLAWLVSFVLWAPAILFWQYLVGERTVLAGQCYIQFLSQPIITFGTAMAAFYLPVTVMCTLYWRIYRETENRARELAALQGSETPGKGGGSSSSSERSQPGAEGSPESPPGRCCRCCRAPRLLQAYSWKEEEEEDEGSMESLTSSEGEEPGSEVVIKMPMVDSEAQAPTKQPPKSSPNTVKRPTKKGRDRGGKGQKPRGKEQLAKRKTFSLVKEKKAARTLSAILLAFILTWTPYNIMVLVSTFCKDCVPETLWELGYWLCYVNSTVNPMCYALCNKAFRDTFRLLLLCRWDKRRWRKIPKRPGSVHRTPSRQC
M1 ag: activates the M1 muscarinic receptor. hit rate 3% among 64,000. CHO-M1 cells, Fluo-4 calcium fluorescence, agonist mode; stronger effect = higher value. B-score at 10 µM;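 active = fluorescence rise, raw or as B-score row- and column-corrected plate score, outside the 99.7% band of its plate's samples, either direction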
M1 antag confirm: confirmation of rat M1 muscarinic receptor antagonists. CHO-M1 cells, Fluo-4 calcium, ACh EC80 antagonism; stronger effect = lower value. shares compounds with M1 antag. calcium response (max-min fluorescence) at 10 µM. hit rate 43% among 1,700;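 active = calcium response below the same-plate mean of wells given acetylcholine alone at its 80%-effect dose, minus 3 SD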
mGluR4 antag: acts on human mGluR4 in M1 antagonist selectivity test; shares compounds with M1 antag; CHO-mGluR4 calcium flux, Fluo-4 fluorescence, glutamate EC80; stronger effect = lower value; fluorescence response (max-min) at 10 µM; hit rate 0.9% among 1,700; AID 678;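 active = fluorescence response below the plate's average for near-maximal glutamate wells, less 3 SD of those wells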;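 also: raw unnormalized fluorescence span taken in the window right after glutamate addition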
Hits are given with their value; - = inactive; . = not tested or not shown.

SMILES | D1 allo mod | mHtt clearance | AP ELISA ortho | M1 antag | M1 ag | M1 antag confirm | mGluR4 antag
Cc1ccc(C)c(OCCCN2CCCC2)c1 | - | . | - | -3 | - | 511 | -
CCOc1ccc(CN2CCN(C(=O)c3cccc(F)c3)CC2)cc1 | . | - | . | . | . | . | .
CCc1ccc(NC(=O)CSc2nnc(Cn3c(=O)sc4ccccc43)n2C)cc1 | . | . | - | - | - | . | .
Cc1ccc(-c2nc3ncccc3o2)cc1NC(=O)c1cc2ccccc2o1 | - | - | - | - | - | . | .
Cc1ccc(S(=O)(=O)NC(CC(=O)NCc2ccco2)c2ccco2)cc1 (centres undefined) | - | - | - | -4.7 | - | - | -
COc1ccc(CCNS(=O)(=O)c2ccc3c(c2)OCCO3)cc1 | - | - | - | - | - | . | .
CCN1CCN(c2ncnc3c2cnn3-c2ccccc2)CC1 | - | - | - | - | - | . | .
Cc1cc2ccccc2c(=O)n1CC(=O)NCC(=O)N1CCCC1 | - | . | - | - | - | . | .
COc1ccc(N2CCN(C(=O)CNC(=O)Cn3c(C)cc4ccccc4c3=O)CC2)cc1 | - | . | - | -2.4 | - | - | -
O=C1c2ccccc2C(=O)N1CC1=CCS(=O)(=O)C1 | - | - | - | -2 | - | - | -
O=C(Nc1ccc(N2CCOCC2)cc1)c1cn2ccccc2n1 | . | - | . | . | . | . | .
CN1CCc2c(sc3nc(SCC(N)=O)n(-c4ccccc4)c(=O)c23)C1 | - | . | - | - | - | . | .
CCN(CC)CCCn1c(=S)[nH]c2ccc(Cl)cc2c1=O | - | - | - | -1.4 | - | - | -
CSc1nc2sc3c(c2c(=O)n1C1CCCCC1)CCN(C)C3 | . | - | . | -4.8 | - | 185 | -
CN1C(=O)N(C)C2C1NC(=O)N2C (centres undefined) | - | . | - | -9.2 | - | - | -
CN1CCN(c2ccccc2NC(=O)c2ccc(OCc3ccccc3)cc2)CC1 | -4.6 | - | - | -2.2 | - | 403 | -
CCOC(=O)Cc1csc(NC(=O)CCc2ccc(S(=O)(=O)N3CCOCC3)cc2)n1 | - | - | - | -3.1 | - | - | -
COC(=O)c1ccccc1NC(=O)C1COc2ccccc2O1 (centres undefined) | . | . | . | - | - | . | .
CC(C)(C)N=C1NC(=NC(C)(C)C)c2ccccc21 | -5.3 | . | - | -6.2 | - | - | -
Cc1ccc(-c2csc(N(CCCN3CCOCC3)C(=O)c3ccco3)n2)cc1 | - | - | - | - | - | . | .
CC(C)=CCCC(C)CN(C)CCc1ccccn1 (centres undefined) | - | . | - | -3.1 | - | 569 | -
COc1ccc(OCC(=O)Nc2ccc(C)cc2)cc1 | - | - | - | -14 | - | - | -
CC(=O)N1CCc2cc(Br)cc(S(=O)(=O)NCCCN3CCC(C)CC3)c21 | - | - | - | -3.7 | - | - | -
COc1ccc(OC)c(NC(=O)CC(NCCC2=CCCCC2)C(=O)O)c1 (centres undefined) | - | - | - | - | - | . | .
c1ccc(Oc2ccc(-n3cnnn3)cc2)cc1 | - | - | - | - | - | . | .
SMILES | D1 allo mod | mHtt clearance | AP ELISA ortho | M1 antag | M1 ag | M1 antag confirm | mGluR4 antag
O=C(O)CC(CP(=O)(c1ccccc1)c1ccccc1)C(=O)O (centres undefined) | - | - | - | - | - | . | .
Cc1ccc(C(C)C)c(OCc2nc(-c3nonc3N)no2)c1 | . | - | - | -2.4 | - | - | -
COC(=O)COc1ccc(S(=O)(=O)Nc2ccc(NC(C)=O)cc2)cc1C | - | - | - | -3.1 | - | - | -
O=C1CCc2cc(S(=O)(=O)N3CCCC3C(=O)NC3CCCCCCC3)ccc2N1 (centres undefined) | . | - | . | . | . | . | .
CC(C)=CC/C=C1\CCC(C(=O)O)C(C(=O)O)C1 (centres undefined) | - | . | - | -14 | - | - | -
Cc1cc(C)c(S(=O)(=O)n2nc(C)c(Br)c2C)c(C)c1 | - | . | - | - | - | . | .
Cc1cc(C)nc(SCc2nnc(SCc3ccccc3Cl)o2)n1 | - | - | - | -4.5 | - | - | -
CC1=CCC(C(=O)O)C(C(=O)O)C1 (centres undefined) | - | - | - | - | - | . | .
COc1ccc(S(=O)(=O)NC(CC(=O)NCCc2ccc(OC)c(OC)c2)c2ccco2)cc1 (centres undefined) | - | - | - | - | - | . | .
CCn1c(=O)cc(SCC(=O)N2CCN(Cc3ccc4c(c3)OCO4)CC2)c2ccccc21 | - | - | - | -5.7 | - | 432 | -
O=C(CN1CCC(NC(=O)Nc2ccccc2-c2ccccc2)CC1)NCc1ccco1 | - | . | - | -4 | - | 215 | -
CCN1CCN(c2cc(C)c3cc(NC(=O)c4ccncc4)ccc3n2)CC1 | - | . | - | - | - | . | .
CCN1CCN(CCCOc2ccc(-c3ccccc3)cc2)CC1 | - | - | - | -3.5 | - | 197 | -
CCOc1ccc(NC(=O)CN(c2ccc(OC)cc2)S(C)(=O)=O)cc1 | - | . | - | -3.5 | - | - | -
COc1cc2[nH]c3c(=O)n(CCN(C(C)C)C(C)C)cnc3c2cc1OC | - | . | - | -4.6 | - | - | -
CCN(C1CCCCC1)S(=O)(=O)c1ccc(S(=O)(=O)NCCc2ccncc2)cc1 | - | . | - | - | - | . | .
O=C(OCC(=O)N1CCCC1)c1cccs1 | - | . | - | - | - | . | .
COc1ccc(S(=O)(=O)N2CCN(C3CCN(Cc4ccccc4)CC3)CC2)cc1 | - | - | - | -11 | - | 189 | -
CCCCSc1nc(C)c(CC(=O)O)c(=O)[nH]1 | - | . | - | - | - | . | .
CC(=O)c1c(N2CCN(C)CC2)[nH]c(-c2ccccc2)nc1=S | . | - | . | . | . | . | .
Cc1ccccc1Nc1ncnc2c1cnn2-c1ccccc1 | - | . | - | - | - | . | .
CCCCn1c(C(C)NC(=O)CCC)nc2ccccc21 (centres undefined) | - | . | - | -4.1 | - | - | -
CC(OC(=O)c1snc(C(=O)NC2CCCCC2)c1N)C(=O)NC1CCCCC1 (centres undefined) | . | - | . | . | . | . | .
Cc1c(Cl)cccc1N1C(=O)C2ON(c3ccccc3)C(c3cccnc3)C2C1=O (centres undefined) | . | . | . | -2.1 | - | - | -
CC1C2C(C)N(C)C(=O)N(C)C2N(C)C(=O)N1C (centres undefined) | - | - | - | - | - | . | .
COC(=O)c1ccc(CSc2nccn2C)cc1 | - | - | - | - | - | . | .
CCCc1cc(=O)oc2cc(OCC(=O)N3CCc4ccccc43)ccc12 | . | - | . | . | . | . | .
CN1CCN(c2ccccc2NC(=O)Cc2cn(C)c3ccccc23)CC1 | . | . | - | -0.74 | - | 522 | -
COc1cccc(NC(=O)CN2CCN(c3ccc(F)cc3)CC2)c1 | - | - | - | - | - | . | .
